Data taken from paper PMC4763880 (Molecular Biosystems, 2016).
Square brackets hold non-standard residues; d marks the D form. Ends that are not written are not given here. * marks the point of attachment. MethylRed = CN(C)c1ccc(/N=N/c2ccccc2C(=O)*)cc1; Dnp = O=[N+]([O-])c1ccc(*)c([N+](=O)[O-])c1; AFC = O=c1cc(C(F)(F)F)c2ccc(N*)cc2o1; Mca = COc1ccc2c(CC(=O)*)cc(=O)oc2c1; Ahx = NCCCCCC(=O)O

T1: recombinant human caspase-7 (Homo sapiens, UniProt P55210)
T1 sequence (P55210 24-198 limits assumed): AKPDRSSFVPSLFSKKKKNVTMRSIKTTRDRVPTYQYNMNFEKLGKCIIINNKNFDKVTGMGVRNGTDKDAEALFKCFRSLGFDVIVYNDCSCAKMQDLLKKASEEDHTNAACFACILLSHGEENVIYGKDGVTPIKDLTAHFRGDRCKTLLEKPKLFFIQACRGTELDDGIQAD
T1 sequence (P55210 207-303 limits assumed): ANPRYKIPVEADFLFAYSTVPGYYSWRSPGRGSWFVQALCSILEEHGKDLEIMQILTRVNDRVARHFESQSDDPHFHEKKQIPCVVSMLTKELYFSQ

T2: human recombinant caspase-3 (human) (UniProt P42574)
T2 sequence: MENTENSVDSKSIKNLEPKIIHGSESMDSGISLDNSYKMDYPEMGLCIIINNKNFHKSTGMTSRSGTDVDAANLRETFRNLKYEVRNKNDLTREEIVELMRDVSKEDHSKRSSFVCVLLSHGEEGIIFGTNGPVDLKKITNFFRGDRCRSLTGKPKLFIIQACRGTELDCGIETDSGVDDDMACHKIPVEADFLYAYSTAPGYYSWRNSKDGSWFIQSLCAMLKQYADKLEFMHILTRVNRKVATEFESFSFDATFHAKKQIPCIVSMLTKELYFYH

T3: human recombinant caspase-7 (human) (UniProt P55210)
T3 sequence: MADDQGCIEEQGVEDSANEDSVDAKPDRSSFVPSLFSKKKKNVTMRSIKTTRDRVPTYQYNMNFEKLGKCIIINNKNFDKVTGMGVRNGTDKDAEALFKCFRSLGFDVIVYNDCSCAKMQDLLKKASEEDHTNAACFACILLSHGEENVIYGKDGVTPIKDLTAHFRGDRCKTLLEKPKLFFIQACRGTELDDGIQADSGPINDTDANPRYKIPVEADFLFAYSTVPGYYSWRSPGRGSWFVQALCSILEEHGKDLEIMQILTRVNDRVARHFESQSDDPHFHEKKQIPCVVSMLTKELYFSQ


How the values were obtained:
[1] = target: T1, recombinant human caspase-7; test: Kinetic assay; type: biochemical; details: caspase-7 15 nM; pH 7.5 caspase buffer; n = 3
Outline: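 Human recombinant enzyme was incubated with internally quenched FRET substrates, FAM-Ahx-Asp-Glu-X2-Asp-X1′-(Ahx)-Lys(MR)-NH2. X2 was Val or Pro; X1′ was Gly, Ala, Ser or absent. The donor was 5(6)-carboxyfluorescein (Ex/Em 492/517 nm) and the quencher methyl red. Cleavage between Asp and X1′ relieves quenching. KM and kcat were determined for each substrate, and catalytic efficiency taken as kcat/KM.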

[2] = system: caspase-3; test: Screen of time-dependent fluorescence activation with caspase-3; type: biochemical, human; details: caspase-3 15 nM; for Activation with caspase-3 in preliminary screen (in words): substrate 2.5, 5 and 10 μM, 0-40 min, n = 3 (Fig. S1)
[3] = target: T2, human recombinant caspase-3 (human)
[4] = target: T3, human recombinant caspase-7 (human)

Molecule | Caspase-7 k cat/K M (catalytic efficiency) [1] [μM^–1 min^–1] | further results
Substrate 1: FRET substrate FAM-Ahx-Asp-Glu-X2-Asp-X1′-spacer-Lys(MR)-NH2; X2 Val, X1′ Gly, no spacer ({5(6)‑carboxyfluorescein-Ahx}-DEVDGK(MethylRed)-NH2) | 8.6 | 
Substrate 7: FRET substrate of the template; X2 Val, X1′ Gly, spacer Ahx ({5(6)‑carboxyfluorescein-Ahx}-DEVDG[Ahx]K(MethylRed)-NH2) | 3.9 | 
Substrate 11: FRET substrate of the template; X2 Val, X1′ Ser, spacer Ahx ({5(6)‑carboxyfluorescein-Ahx}-DEVDS[Ahx]K(MethylRed)-NH2) | 2.4 | 
Substrate 5: FRET substrate of the template; X2 Pro, no X1′, spacer Ahx ({5(6)‑carboxyfluorescein-Ahx}-DEPD[Ahx]K(MethylRed)-NH2) | 3.5 | 
Substrate 2: FRET substrate of the template; X2 Pro, X1′ Ala, no spacer ({5(6)‑carboxyfluorescein-Ahx}-DEPDAK(MethylRed)-NH2) |  | Activation with caspase-3 in preliminary screen (in words) [2]: reduced activation
Ac-Asp-Glu-Val-Asp-AFC [reference compound] | 1.1 | 
Substrate 8: FRET substrate of the template; X2 Pro, X1′ Ala, spacer Ahx ({5(6)‑carboxyfluorescein-Ahx}-DEPDA[Ahx]K(MethylRed)-NH2) | 0.14 | Activation with caspase-3 in preliminary screen (in words) [2]: activity was restored
MCA-Asp-Glu-Val-Asp-Ala-Pro-Lys-DNP [reference compound] | 0.4 | 
Substrate 10: FRET substrate of the template; X2 Pro, X1′ Ser, spacer Ahx ({5(6)‑carboxyfluorescein-Ahx}-DEPDS[Ahx]K(MethylRed)-NH2) | 0.5 | Activation with caspase-3 in preliminary screen (in words) [2]: activity was restored
Substrate 6: FRET substrate of the template; X2 Pro, X1′ Gly, spacer Ahx ({5(6)‑carboxyfluorescein-Ahx}-DEPDG[Ahx]K(MethylRed)-NH2) | 8.4 | 
Substrate 4: FRET substrate of the template; X2 Val, no X1′, spacer Ahx ({5(6)‑carboxyfluorescein-Ahx}-DEVD[Ahx]K(MethylRed)-NH2) | 3.4 | 
Substrate 9: FRET substrate of the template; X2 Val, X1′ Ala, spacer Ahx ({5(6)‑carboxyfluorescein-Ahx}-DEVDA[Ahx]K(MethylRed)-NH2) | 3.2 | Fold higher increase in fluorescence than Ac-Asp-Glu-Val-Asp-AFC (AFC) ([2]; all substrates at 20 μM, n = 3 (Fig. S2)): 3 fold
Substrate 3: FRET substrate of the template; X2 Pro, X1′ Ser, no spacer ({5(6)‑carboxyfluorescein-Ahx}-DEPDSK(MethylRed)-NH2) |  | Activation with caspase-3 in preliminary screen (in words) [2]: reduced activation
Mca-DEVDAPK(Dnp) [MCA-Asp-Glu-Val-Asp-Ala-Pro-Lys-DNP] |  | K M (μM) of cleavage of the fluorogenic substrate by caspase-3 [3]: 13.5 µM; K M (μM) of cleavage of the fluorogenic substrate by caspase-7 [4]: 15.1 µM
Ac-DEVD-{AFC} [Ac-Asp-Glu-Val-Asp-AFC] |  | K M (μM) of cleavage of the fluorogenic substrate by caspase-3 [3]: 9.8 µM; K M (μM) of cleavage of the fluorogenic substrate by caspase-7 [4]: 10.8 µM
